From ChEMBL document CHEMBL1126625, “7-Azetidinylquinolones as antibacterial agents. Synthesis and structure-activity relationships” (J Med Chem, 1993)
≈ marks a conversion by molar mass, not a printed value.

Key:
Format in all cases: functional
Bacillus cereus = experiment: Minimum inhibitory concentration (MIC) preventing growth of Bacillus cereus
Bacillus subtilis = experiment: Minimum inhibitory concentration (MIC) preventing growth of Bacillus subtilis
Escherichia coli [1] = experiment: Minimum inhibitory concentration (MIC)preventing growth of Escherichia coli
Escherichia coli [2] = experiment: Efficacy on systemic infections after oral administration in mice was determined against Escherichia coli HM-42
In short: (§1)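 Mouse protection test using 4 groups of 10 mice. Mice were infected intraperitoneally with a bacterial suspension slightly above LD100. A single oral dose was given immediately after infection, with four doses, one per group, chosen from in vitro activity. Survival was scored after one week, and ED50 (total mg/kg protecting 50% of mice) was interpolated from group survival rates.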

Klebsiella pneumoniae = experiment: Minimum inhibitory concentration (MIC)preventing growth of Klebsiella pneumoniae
Morganella morganii = experiment: Minimum inhibitory concentration (MIC) preventing growth of Morganella morganii
Pseudomonas aeruginosa [3] = experiment: Efficacy on systemic infections after oral administration in mice was determined against Pseudomonas aeruginosa HS-116; in short: as §1
Proteus vulgaris = experiment: Minimum inhibitory concentration (MIC) preventing growth of Proteus vulgaris
[4] = system: Staphylococcus epidermidis; experiment: Minimum inhibitory concentration (MIC) preventing growth of Staphylococcus epidermidis
Staphylococcus aureus [5] = experiment: Minimum inhibitory concentration (MIC) preventing growth of […]
Staphylococcus aureus [6] = experiment: Efficacy on systemic infections after oral administration in mice was determined against […] HS-93; in short: as §1
Enterococcus faecalis = experiment: Minimum inhibitory concentration (MIC) preventing growth of Streptococcus faecalis ATCC 10541
Enterobacter cloacae = experiment: Minimum inhibitory concentration (MIC)preventing growth of Enterobacter cloacae
Pseudomonas aeruginosa [7] = experiment: Minimum inhibitory concentration (MIC)preventing growth of Pseudomonas aeruginosa

Row | SMILES | MIC (Bacillus cereus) [µg/mL] | MIC (Bacillus subtilis) [µg/mL] | MIC (Escherichia coli [1]) [µg/mL] | ED50 (Escherichia coli [2]) [mg/kg] | MIC (Klebsiella pneumoniae) [µg/mL] | MIC (Morganella morganii) [µg/mL] | ED50 (Pseudomonas aeruginosa [3]) [mg/kg] | MIC (Proteus vulgaris) [µg/mL] | MIC [4] [µg/mL] | MIC (Staphylococcus aureus [5]) [µg/mL] | ED50 (Staphylococcus aureus [6]) [mg/kg] | MIC (Enterococcus faecalis) [µg/mL] | MIC (Enterobacter cloacae) [µg/mL] | MIC (Pseudomonas aeruginosa [7]) [µg/mL]
1 | CC1(N)CN(c2c(F)cc3c(=O)c(C(=O)O)cn(-c4ccc(F)cc4)c3c2F)C1 | 0.12 (≈ 0.298 µM) | 0.12 (≈ 0.298 µM) | 0.25 (≈ 0.62 µM) | 3.2 | 0.015 (≈ 0.0372 µM) | 0.25 (≈ 0.62 µM) | 159 | 1 (≈ 2.48 µM) | 0.12 (≈ 0.298 µM) | 0.12 (≈ 0.298 µM) | 10.9 | 2 (≈ 4.96 µM) | 0.25 (≈ 0.62 µM) | 2 (≈ 4.96 µM)
2 | NC1CN(c2nc3c(cc2F)c(=O)c(C(=O)O)cn3-c2ccc(F)cc2F)C1 | 0.25 (≈ 0.64 µM) | 0.12 (≈ 0.307 µM) | 0.12 (≈ 0.307 µM) | 1.5 | 0.015 (≈ 0.0384 µM) | 0.25 (≈ 0.64 µM) | 75.2 | 0.5 (≈ 1.28 µM) | 0.25 (≈ 0.64 µM) | 0.25 (≈ 0.64 µM) | 5.3 | 2 (≈ 5.12 µM) | 0.12 (≈ 0.307 µM) | 2 (≈ 5.12 µM)
3 | CC1(N)CN(c2c(F)c(N)c3c(=O)c(C(=O)O)cn(C4CC4)c3c2F)C1 | 0.06 (≈ 0.165 µM) | 0.015 (≈ 0.0412 µM) | 0.015 (≈ 0.0412 µM) | 3.3 | 0.015 (≈ 0.0412 µM) | 0.015 (≈ 0.0412 µM) | 71 | 0.12 (≈ 0.329 µM) | 0.06 (≈ 0.165 µM) | 0.06 (≈ 0.165 µM) | 7.2 | 0.25 (≈ 0.686 µM) | 0.015 (≈ 0.0412 µM) | 0.5 (≈ 1.37 µM)
4 | CN(C)C1(C)CN(c2cc3c(cc2F)c(=O)c(C(=O)O)cn3C2CC2)C1 | 0.25 (≈ 0.696 µM) | 0.06 (≈ 0.167 µM) | 0.25 (≈ 0.696 µM) | 2.7 | 0.25 (≈ 0.696 µM) | 0.25 (≈ 0.696 µM) | 296 | 0.5 (≈ 1.39 µM) | 0.25 (≈ 0.696 µM) | 0.25 (≈ 0.696 µM) | 16.1 | 2 (≈ 5.56 µM) | 0.25 (≈ 0.696 µM) | 4 (≈ 11.1 µM)
5 | CN(C)C1(C)CN(c2c(F)cc3c(=O)c(C(=O)O)cn(C4CC4)c3c2F)C1 | 0.25 (≈ 0.662 µM) | 0.06 (≈ 0.159 µM) | 0.12 (≈ 0.318 µM) | 1.4 | 0.25 (≈ 0.662 µM) | 0.25 (≈ 0.662 µM) | 70.2 | 0.5 (≈ 1.32 µM) | 0.25 (≈ 0.662 µM) | 0.25 (≈ 0.662 µM) | 7.4 | 1 (≈ 2.65 µM) | 0.12 (≈ 0.318 µM) | 2 (≈ 5.3 µM)
6 | CC1(N)CN(c2c(F)cc3c(=O)c(C(=O)O)cn(-c4ccc(F)cc4)c3c2Cl)C1 | 0.06 (≈ 0.143 µM) | 0.015 (≈ 0.0357 µM) | 0.03 (≈ 0.0715 µM) | 0.4 | 0.03 (≈ 0.0715 µM) | 0.12 (≈ 0.286 µM) | 54.9 | 0.12 (≈ 0.286 µM) | 0.06 (≈ 0.143 µM) | 0.06 (≈ 0.143 µM) | 1.1 | 0.25 (≈ 0.596 µM) | 0.06 (≈ 0.143 µM) | 0.5 (≈ 1.19 µM)
7 | O=C(O)c1cn(C2CC2)c2c(F)c(N3CC(O)C3)c(F)cc2c1=O | 0.03 (≈ 0.0892 µM) | 0.007 (≈ 0.0208 µM) | 0.06 (≈ 0.178 µM) | 11.3 | 0.007 (≈ 0.0208 µM) | 0.06 (≈ 0.178 µM) | 61.3 | 0.06 (≈ 0.178 µM) | 0.12 (≈ 0.357 µM) | 0.06 (≈ 0.178 µM) | 29.7 | 0.5 (≈ 1.49 µM) | 0.06 (≈ 0.178 µM) | 2 (≈ 5.95 µM)
8 | CNC1CN(c2cc3c(cc2F)c(=O)c2c(=O)[nH]sc2n3C2CC2)C1 | 0.12 (≈ 0.333 µM) | 0.03 (≈ 0.0832 µM) | 0.03 (≈ 0.0832 µM) |  | 0.12 (≈ 0.333 µM) | 0.06 (≈ 0.166 µM) |  | 0.12 (≈ 0.333 µM) | 0.12 (≈ 0.333 µM) | 0.12 (≈ 0.333 µM) |  | 0.25 (≈ 0.694 µM) | 0.12 (≈ 0.333 µM) | 0.5 (≈ 1.39 µM)
9 | CCNCC1(C)CN(c2cc3c(cc2F)c(=O)c(C(=O)O)cn3C2CC2)C1 | 0.12 (≈ 0.321 µM) | 0.12 (≈ 0.321 µM) | 0.12 (≈ 0.321 µM) |  | 0.5 (≈ 1.34 µM) | 0.5 (≈ 1.34 µM) |  | 0.25 (≈ 0.669 µM) | 0.5 (≈ 1.34 µM) | 0.25 (≈ 0.669 µM) |  | 1 (≈ 2.68 µM) | 0.25 (≈ 0.669 µM) | 4 (≈ 10.7 µM)
10 | CC1(O)CN(c2cc3c(cc2F)c(=O)c(C(=O)O)cn3C2CC2)C1 | 0.12 (≈ 0.361 µM) | 0.06 (≈ 0.181 µM) | 0.25 (≈ 0.752 µM) |  | 0.06 (≈ 0.181 µM) | 0.25 (≈ 0.752 µM) |  | 0.12 (≈ 0.361 µM) | 0.12 (≈ 0.361 µM) | 0.12 (≈ 0.361 µM) |  | 1 (≈ 3.01 µM) | 0.12 (≈ 0.361 µM) | 2 (≈ 6.02 µM)
11 | CC(=O)CN(C)C1(C)CN(c2cc3c(cc2F)c(=O)c(C(=O)O)cn3C2CC2)C1 | 0.25 (≈ 0.623 µM) | 0.06 (≈ 0.149 µM) | 0.25 (≈ 0.623 µM) |  | 0.015 (≈ 0.0374 µM) | 0.5 (≈ 1.25 µM) |  | 0.5 (≈ 1.25 µM) | 0.25 (≈ 0.623 µM) | 0.25 (≈ 0.623 µM) |  | 2 (≈ 4.98 µM) | 0.25 (≈ 0.623 µM) | 4 (≈ 9.96 µM)
12 | Nc1c(F)c(N2CC(O)C2)c(F)c2c1c(=O)c(C(=O)O)cn2C1CC1 | 0.015 (≈ 0.0427 µM) | 0.015 (≈ 0.0427 µM) | 0.06 (≈ 0.171 µM) |  | 0.015 (≈ 0.0427 µM) | 0.12 (≈ 0.342 µM) |  | 0.12 (≈ 0.342 µM) | 0.06 (≈ 0.171 µM) | 0.06 (≈ 0.171 µM) |  | 2 (≈ 5.69 µM) | 0.12 (≈ 0.342 µM) | 2 (≈ 5.69 µM)
